The source of these data is ChEMBL document CHEMBL2396536, “Curcuminoids block TGF-β signaling in human breast cancer cells and limit osteolysis in a murine model of breast cancer bone metastasis” (J Nat Prod, 2013).

Data set [1] deals with Mus musculus. The data set can be described thus: Toxicity in human MDA-MB-231 cells xenografted athymic nude mouse left cardiac ventricle assessed as effect on spleen weight at 25 mg/kg, ip administered every other day for 3 weeks (reference value: 0.134 +/- 0.02 gram). The data set is classed as organism-based. The arrangement: dose 25 mg/kg, route intraperitoneal. As to conditions: in vivo, 504 h.

For data set [2], the system named is MDA-MB-231. Kind of data set: Inhibition of osteolytic bone metastases in human MDA-MB-231 cells xenografted in athymic nude mouse left cardiac ventricle assessed as reduction of bone-tumor interface at 50 mg/kg, ip administered every other day for 3 weeks. The data set is classed as functional. As to conditions: MDA-MB-231, Heart left ventricle, 504 h, route intraperitoneal. In short, it runs like this:
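Intracardiac MDA-MB-231 model in nude mice, dosed ip every other day for 21 days. Mid-sagittal tibia and femur sections TRAP-stained. TRAP+ multinucleated (>3 nuclei) cells counted at 40x along the tumor-bone interface. Expressed as osteoclasts per mm of interface.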

In data set [3] the test system is MDA-MB-231. Kind of data set: Inhibition of osteolytic bone metastases in human MDA-MB-231 cells xenografted in athymic nude mouse left cardiac ventricle assessed as reduction of bone lysis at 25 to 50 mg/kg, ip administered every other day for 3 weeks measured on day 21. Format: functional, Heart left ventricle. The settings on record: dose mg/kg 25-50; route intraperitoneal. The method in brief: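 Four-week female athymic nude mice inoculated with 1 × 10^5 MDA-MB-231 cells in 0.1 mL PBS into the left cardiac ventricle. Dosed ip at 25 or 50 mg/kg or vehicle every other day from day 1 for 21 days, n = 11/group. Lytic lesion area quantified on radiographs on days 12, 16 and 21. Two-way ANOVA with Bonferroni.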

The test system of data set [4] is MDA-MB-231. Kind of data set: Inhibition of osteolytic bone metastases in human MDA-MB-231 cells xenografted in athymic nude mouse left cardiac ventricle assessed as effect on tumor burden at 25 to 50 mg/kg, ip administered every other day for 3 weeks by histological analysis. As to conditions: Heart left ventricle. The data set is classed as functional, organism-based. In short, it runs like this: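 Intracardiac MDA-MB-231 model in female nude mice, dosed ip every other day for 21 days, n = 11/group. Hindlimbs harvested day 21, formalin-fixed and EDTA-decalcified. Tumor area measured blinded on mid-sagittal 5 μm H&E sections of tibiae and femora at 10x magnification.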

Data set [5] relates to Mus musculus. The data set can be described thus: Toxicity in human MDA-MB-231 cells xenografted athymic nude mouse left cardiac ventricle assessed as effect on hematocrit at 25 mg/kg, ip administered every other day for 3 weeks (reference value: 30.2 +/- 1.5%). Format: organism-based, Heart. Set-up: dose 25 mg/kg, route intraperitoneal. The settings on record: in vivo, 504 h.

Data set [6] deals with Mothers against decapentaplegic homolog 2 (Homo sapiens) (UniProt Q15796). The data set can be described thus: Inhibition of TGF-beta-induced Smad2 phosphorylation in human MDA-MB-231 cells treated 12 hrs before TGF-beta challenge measured after 1 hr by Western blotting. Format: cell-based. The method in brief: (§1)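 Subconfluent MDA-MB-231 pre-treated 12 h with compound (80 μM), then TGF-β (5 ng/mL) for 1 h. RIPA whole-cell lysates (18 μg) run on SDS-PAGE and transferred to PVDF. Probed with rabbit anti-phospho-Smad2, phospho-Smad3, phospho-p38 or Ets-1 (1:1000, overnight, 4 °C). β-actin used as loading control. Chemiluminescent detection; three independent experiments.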
Sequence of Mothers against decapentaplegic homolog 2 (Homo sapiens) (Q15796 whole entry): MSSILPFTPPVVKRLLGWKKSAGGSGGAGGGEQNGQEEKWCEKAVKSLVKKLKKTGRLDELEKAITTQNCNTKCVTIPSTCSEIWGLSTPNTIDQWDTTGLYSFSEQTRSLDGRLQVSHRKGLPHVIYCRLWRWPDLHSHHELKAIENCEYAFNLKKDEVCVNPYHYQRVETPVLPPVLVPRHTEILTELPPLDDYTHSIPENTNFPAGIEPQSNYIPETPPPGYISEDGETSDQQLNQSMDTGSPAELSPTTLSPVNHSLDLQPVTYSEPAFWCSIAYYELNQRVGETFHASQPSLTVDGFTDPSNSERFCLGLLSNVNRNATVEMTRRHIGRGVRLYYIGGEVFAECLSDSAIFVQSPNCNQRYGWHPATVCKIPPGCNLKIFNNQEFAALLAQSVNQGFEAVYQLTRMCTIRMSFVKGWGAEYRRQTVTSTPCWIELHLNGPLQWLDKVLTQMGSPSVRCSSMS

Data set [7] relates to Mus musculus. The data set can be described thus: Toxicity in human MDA-MB-231 cells xenografted athymic nude mouse left cardiac ventricle assessed as effect on liver weight at 50 mg/kg, ip administered every other day for 3 weeks (reference value: 1 +/- 0.10 gram). Set-up: dose 50 mg/kg, route intraperitoneal. As to conditions: in vivo, 504 h. Format: organism-based, Heart.

Data set [8] deals with MAP kinase p38 (Homo sapiens) (UniProt O15264+Q15759+Q16539+P53778). Kind of data set: Inhibition of TGF-beta-induced p38 phosphorylation in human MDA-MB-231 cells treated 12 hrs before TGF-beta challenge measured after 1 hr by Western blotting. Format: cell-based. In short, it runs like this:
as §1

The target in data set [9] is Mothers against decapentaplegic homolog 3 (Homo sapiens) (UniProt P84022). The data set can be described thus: Inhibition of TGF-beta-induced Smad3 phosphorylation in human MDA-MB-231 cells treated 12 hrs before TGF-beta challenge measured after 1 hr by Western blotting. The data set is classed as cell-based. In short, it runs like this:
as §1

Structures are written as SMILES. Activity calls are given as the source filed them. No cut-off for these calls is given here.

Sequence of Mothers against decapentaplegic homolog 3 (Homo sapiens) (P84022 2-425 limits assumed): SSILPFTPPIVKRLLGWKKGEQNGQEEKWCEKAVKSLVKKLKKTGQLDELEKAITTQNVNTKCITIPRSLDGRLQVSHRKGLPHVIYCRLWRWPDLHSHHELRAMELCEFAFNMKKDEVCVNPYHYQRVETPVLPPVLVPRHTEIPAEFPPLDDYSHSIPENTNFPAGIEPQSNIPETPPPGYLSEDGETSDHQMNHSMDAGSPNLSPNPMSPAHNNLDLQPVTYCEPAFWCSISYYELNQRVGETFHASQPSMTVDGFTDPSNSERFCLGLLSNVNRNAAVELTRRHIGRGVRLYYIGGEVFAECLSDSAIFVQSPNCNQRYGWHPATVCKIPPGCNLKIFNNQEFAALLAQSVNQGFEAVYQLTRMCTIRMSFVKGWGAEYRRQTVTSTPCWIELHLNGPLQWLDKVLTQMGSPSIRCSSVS

As to `O=C(/C=C/c1ccc(O)cc1)CC(=O)/C=C/c1ccc(O)cc1` [BISDEMETHOXYCURCUMIN], the Activity in [1] is on record as 0.129 g; in data set [5], 30.6%; in [7], 1.1 g. Moreover, in data set [2], the inhibition in vivo at 50 mg/kg is 48%. Moreover, the “inhibition (INH)” value in [3] is listed as greater than 50%. The inhibition entry in data set [4] and in data set [8] was “inactive” in each case. In addition, the inhibition entry in data set [6] and in data set [9] was “Active” throughout.

Consider `COc1cc(/C=C/C(=O)CC(=O)/C=C/c2ccc(O)c(OC)c2)ccc1O` [CURCUMIN], for which the Activity in data set [1] was 0.129 g; in data set [5], 30.6%; in data set [7], 1.1 g. Also, the inhibition in vivo at 50 mg/kg in data set [2] amounted to 48%. The “inhibition (INH)” value in data set [3] is recorded as greater than 50%. Moreover, the inhibition entry in [4] and in data set [8] was “inactive” each time. The inhibition entry in [6] and in data set [9] was “Active” throughout.

As to `COc1cc(/C=C/C(O)=C/C(=O)/C=C/c2ccc(O)cc2)ccc1O` [DEMETHOXYCURCUMIN], the Activity in data set [1] came out at 0.129 g; in data set [5], 30.6%; in data set [7], 1.1 g. Besides, in data set [2], the inhibition in vivo at 50 mg/kg was found to be 48%. Moreover, the “inhibition (INH)” value in [3] is given as greater than 50%. Further, the inhibition result in data set [4] and in data set [8] was “inactive” each time. Moreover, the inhibition entry in [6] and in [9] was “Active” in each case.
